Bioassay records deposited in PubChem by Broad Institute.
ERAP1 HTS inh: blocks human ERAP1 aminopeptidase activity. 340,000 compounds, 0.15% hits. Q9NZ08. inhibition, % at 10.7 µM. recombinant ERAP1, Leu-AMC fluorescence, 60 min;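 active means mean replicate inhibition of at least 30%, or all replicates individually reaching that 30% level; inactive means mean below 30% and not every replicate reaching it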
Target sequence (Q9NZ08 whole entry, looked up): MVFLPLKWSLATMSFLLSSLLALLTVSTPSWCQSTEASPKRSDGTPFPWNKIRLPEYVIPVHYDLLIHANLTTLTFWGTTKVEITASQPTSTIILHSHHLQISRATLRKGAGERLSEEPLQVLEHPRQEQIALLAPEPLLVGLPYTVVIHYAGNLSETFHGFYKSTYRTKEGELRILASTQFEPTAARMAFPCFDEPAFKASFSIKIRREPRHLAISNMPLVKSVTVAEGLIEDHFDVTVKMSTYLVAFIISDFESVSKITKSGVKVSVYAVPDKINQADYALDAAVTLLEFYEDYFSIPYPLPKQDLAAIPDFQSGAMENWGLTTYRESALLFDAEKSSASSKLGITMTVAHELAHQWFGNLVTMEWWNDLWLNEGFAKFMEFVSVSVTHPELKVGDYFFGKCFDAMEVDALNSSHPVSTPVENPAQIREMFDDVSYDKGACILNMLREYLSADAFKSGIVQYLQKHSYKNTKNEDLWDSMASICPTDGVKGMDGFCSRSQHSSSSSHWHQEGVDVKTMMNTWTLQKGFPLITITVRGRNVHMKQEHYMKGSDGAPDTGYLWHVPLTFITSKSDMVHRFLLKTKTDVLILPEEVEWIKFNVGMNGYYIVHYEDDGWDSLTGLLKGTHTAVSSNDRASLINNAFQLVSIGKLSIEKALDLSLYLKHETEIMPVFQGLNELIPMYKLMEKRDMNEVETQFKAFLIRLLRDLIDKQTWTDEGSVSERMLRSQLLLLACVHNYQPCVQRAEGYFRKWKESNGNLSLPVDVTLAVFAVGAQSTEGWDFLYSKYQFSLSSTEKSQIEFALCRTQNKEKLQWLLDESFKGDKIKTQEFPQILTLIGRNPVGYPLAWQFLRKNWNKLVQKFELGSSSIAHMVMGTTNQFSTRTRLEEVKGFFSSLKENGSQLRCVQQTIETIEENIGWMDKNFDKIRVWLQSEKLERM
Env fusion inh: inhibitors of HIV Env-mediated cell fusion. HeLa-JRFL Env/CEM21 cell fusion, luciferase. 360,000 compounds, 1.1% hits. inhibition, % at 12.3 µM;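 active means mean replicate inhibition score of at least 50 and every replicate individually at or above 50; inconclusive means only one of the two criteria met; inactive means mean below 50 and not all replicates reaching 50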
Wnt act: Wnt/beta-catenin pathway activation; Wnt/beta-catenin reporter cell assay, activator, plate reader; activation, % at 9.35 µM; 300,000 compounds, 1.2% hits; AID 743398; in the data active means activation above about 30%, passing the limit was not always enough; inconclusive means no clear call, values can overlap the other calls
esBAF inh: inhibitors of esBAF chromatin remodeling in mouse ES cells; AID 602393; reporter increase, % at 12.5 µM; 350,000 compounds, 2% hits; Bmi1-luciferase knock-in reporter, 24 h; 100% = twice the neutral-well signal; in the data active means activation above about 40%; inconclusive means no clear call, values can overlap the other calls;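 further: a rise in the Bmi1 reporter signal indicates esBAF inhibition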
Cneo AK release: Cryptococcus neoformans lysis via adenylate kinase release | 360,000 compounds, 0.2% hits | lysis activity, % at 15 µM | C. neoformans lysis, adenylate kinase release luminescence, 4 h; normalised: neutral wells 0, clomiphene wells 100;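 active means mean lysis activity across replicates of at least 80%, whatever share of replicates individually reach that level; inactive means mean lysis activity below 80%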
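Assay system: C. neoformans cells. Amount: yeast cell density of 5 × 10^6 cells/mL. Technique: AK luminescence. Buffer or medium: YPD. Times: static 4 h at 37 °C with compound, 1 h detection. Dosing: single-point compound dose. Read-out: lysis from increased AK signal.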
MITF act: MITF TRPM1 promoter activation in melanoma cells. SK-MEL-5 TRPM1-promoter luciferase, 24 h; % of positive control, neutral wells = 0. activation, % at 12.5 µM. 300,000 compounds, 0.75% hits. AID 588334;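 active means mean activation of at least 80% with every replicate also reaching 80%; inconclusive means mean reaches 80% but some replicate falls short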
Each line names hits and unclear results; the compound was inactive in the other large screens; [ ] = another dose, or the depositor's remark. Rows were chosen to be rich in hits. Some 3.5% of all compounds tested hit in one or more screens of this group.

CO[C@@H]1CN(C)C(=O)c2cc(NC(=O)CC(F)(F)F)ccc2OC[C@@H](C)N(C(=O)c2ccccc2F)C[C@@H]1C	none (no result: Env fusion inh, Wnt act, esBAF inh, Cneo AK release, MITF act)
Sc1oc(-c2ccccc2)cc1C=Nc1ccccc1	esBAF inh 85 (no result: Wnt act)
Cc1ccc(-c2csc(NC(=O)c3ccc(C)o3)n2)cc1	none (no result: ERAP1 HTS inh, esBAF inh, Cneo AK release)
N#CCCN1CCN(C(=S)c2ccc(-c3cccc(Cl)c3)o2)CC1	esBAF inh 78.4 (no result: ERAP1 HTS inh, Env fusion inh, Wnt act)
O=C(CCN1CCCCC1)NCC[C@@H]1CC[C@@H](NC(=O)C2CC2)[C@H](CO)O1	none (no result: Wnt act, MITF act)
COc1ccc2c(c1)[C@H]1[C@H](CO2)[C@H](c2ccccc2)[C@]2(C)C(=O)Nc3cc(OC)c(OC)cc3C(=O)N12	Env fusion inh 102.0 (no result: ERAP1 HTS inh)
C[C@H]1CN([C@@H](C)CO)C(=O)c2cccc(NC(=O)Nc3ccccc3)c2O[C@@H]1CN(C)C(=O)Nc1ccc(F)cc1	none (no result: Env fusion inh, Wnt act, MITF act)
Cc1cc(C)c(-c2nc3ccccc3s2)[nH]1	esBAF inh 75.8
Cn1c(=O)n(CCOc2ccc(Cl)cc2Cl)c2ccccc21	none (no result: ERAP1 HTS inh, Env fusion inh, Wnt act, esBAF inh)
O=c1sc2ccccc2n1CCOc1ccccc1	esBAF inh 44.9
COC(=O)Cn1c2nc3ccccc3nc2c2cccc(C)c21	none
Cc1ccc(OCCn2c(=O)n(C)c3ccccc32)cc1	esBAF inh 84.5 (no result: Cneo AK release)
CS(=O)(=O)NN1C(=O)c2ccccc2NC1c1cc2ccccc2nc1Cl (centres undefined)	Wnt act 52, esBAF inh 89 (no result: Cneo AK release)
C[C@H](O)C#Cc1ccc2c(c1)O[C@@H](CN(C)Cc1ccccc1)[C@@H](C)CN([C@@H](C)CO)S2(=O)=O	none (no result: Wnt act, MITF act)
CN(C(=O)COC(=O)c1cccnc1Cl)C1CCCCC1	esBAF inh 55.8 (no result: Env fusion inh)
CCCNC(=O)N1CC2(CN(Cc3ccc(F)cc3)C2)c2c([nH]c3cc(OC)ccc23)[C@H]1CO	none (no result: Env fusion inh, Wnt act, esBAF inh, Cneo AK release, MITF act)
CC(C)(C)S(=O)(=O)c1cnc(-c2ccccn2)nc1N	none (no result: esBAF inh, Cneo AK release)
CS(=O)(=O)c1ccc2nc(NC(=O)c3ccccc3Br)sc2c1	esBAF inh 58 (no result: MITF act)
C=CC[N+](C)(C)CCCNC(=O)/C=N/O	ERAP1 HTS inh 69 (no result: esBAF inh, Cneo AK release)
COc1ccc(NC(=O)N(C)C[C@@H]2Oc3c(NC(=O)CCCCCC(=O)Nc4ccccc4N)cccc3C(=O)N([C@H](C)CO)C[C@H]2C)cc1	none (no result: Env fusion inh, Wnt act, esBAF inh, Cneo AK release, MITF act)
CSc1ccccc1OCc1cc(C(=O)NC(C)CCn2cccn2)no1 (centres undefined)	none (no result: esBAF inh)
COc1cc(SC)ccc1C(=O)Nc1ccc(Br)cn1	none
Cc1noc(C)c1S(=O)(=O)Nc1ccc2c(c1)C(=O)N([C@@H](C)CO)C[C@H](C)[C@H](CN(C)S(=O)(=O)c1cn(C)cn1)O2	none (no result: Wnt act, MITF act)
COc1ccc(CN(C)C[C@H]2OCCCC[C@@H](C)Oc3ccc(NC(=O)Nc4ccc(F)cc4)cc3C(=O)N([C@@H](C)CO)C[C@H]2C)cc1	none (no result: Wnt act, MITF act)
CO/N=C/c1ccc(N2CCN(C(=O)c3ccc(F)cc3)CC2)c([N+](=O)[O-])c1	none (no result: ERAP1 HTS inh)
CC1=CC(C)(C)N(C(=O)c2ccccc2)c2ccccc21	none (no result: ERAP1 HTS inh)
O=C(Nc1sc2c(c1C(=O)O)CCC2)c1ccco1	none (no result: Cneo AK release, MITF act)
C=C(C)CNC(=S)Nc1nc2c(cc1C(=O)OCC)CCCC2	esBAF inh 61.5, MITF act 83.1
O=C1C(=O)N(CCN2CCOCC2)C(c2ccc(Cl)c(Cl)c2)/C1=C(/O)c1ccc2c(c1)OCO2 (centres undefined)	Env fusion inh 63
O=C(O)c1cccc(N/N=C/c2ccc(F)c(F)c2)c1	none
COc1cc(SC)ccc1C(=O)Nc1ccon1	esBAF inh 51 (no result: ERAP1 HTS inh, MITF act)
COc1ccc(C(=O)CC(=O)c2ccccc2O)cc1OC	esBAF inh 57 (no result: Cneo AK release)
Clc1ccc(CN=C2Nc3ccccc3CS2)cc1	Wnt act 64, esBAF inh 56 (no result: ERAP1 HTS inh, MITF act)
O=C(Nc1ccc(S(=O)(=O)N2CCN(Cc3ccccc3)CC2)cc1)c1cnccn1	Env fusion inh 95 (no result: ERAP1 HTS inh, Wnt act)
O=C(Nc1nnc(C2CC2)s1)c1ccc(Cl)nc1	Wnt act 34, esBAF inh 53 (no result: Env fusion inh)
O=C(C[C@H]1C=C[C@@H](NC(=O)c2ccc(F)cc2)[C@H](CO)O1)NCCc1ccccc1	none (no result: Wnt act, MITF act)
O=C(C[C@@H]1CC[C@@H](NC(=O)Nc2ccc3c(c2)OCO3)[C@H](CO)O1)NCc1ccc(F)cc1	none (no result: Wnt act, MITF act)
COc1ccc2nc(NC(=O)c3c(C)noc3C)sc2c1	Wnt act 35 (no result: MITF act)
Cc1ccc(-n2nnc(-c3cccnc3Cl)n2)cc1	Wnt act 31 (no result: Env fusion inh)
O=C(Nc1cccc(Cl)c1)N1C[C@H]2[C@@H](c3ccccc31)[C@H](CO)N2Cc1ccncc1	none (no result: Env fusion inh, Wnt act, MITF act)
Cc1ccc(Nc2ncnc3ccccc23)cc1	esBAF inh 46.3, MITF act inconclusive (no result: Wnt act)
C[C@@H]1CN([C@@H](C)CO)C(=O)Cc2cc(NC(=O)c3ccncc3)ccc2O[C@H]1CN(C)Cc1ccc(Cl)c(Cl)c1	Env fusion inh 73[16.7 µM] (no result: Wnt act, MITF act)
Cc1ccccc1OCC(=O)NC1=NCCS1	esBAF inh 44 (no result: Wnt act, MITF act)
CN(C)S(=O)(=O)c1ccc2nc(NC(=O)c3cccnc3)sc2c1	Wnt act 38 (no result: ERAP1 HTS inh, esBAF inh)
NC(=O)c1ccc(OCc2ccccc2)nc1	esBAF inh 60.0, MITF act 87.9 (no result: Env fusion inh)
C/C=C/c1cnc2c(c1)C(=O)N([C@H](C)CO)C[C@H](C)[C@H](CN(C)S(=O)(=O)c1ccccc1)O2	none (no result: Wnt act, MITF act)
O=C(Nc1nc2ccccc2s1)c1c(F)cccc1Cl	esBAF inh 51.9
Nc1nc(COC(=O)c2ccco2)nc(Nc2ccccc2)n1	esBAF inh 47.8 (no result: MITF act)
C[C@@H]1CCCCO[C@H](CN(C)C(=O)NC2CCCCC2)[C@H](C)CN([C@@H](C)CO)C(=O)c2cc(NC(=O)Cc3ccccc3)ccc2O1	none (no result: Wnt act, MITF act)
CCN(CC)S(=O)(=O)c1ccc(NC(=O)c2ccc(CN3CCOCC3)cc2)cc1	Env fusion inh 64 (no result: ERAP1 HTS inh)
